Assay results published in ChEMBL document CHEMBL4680103, “In Vitro and in Vivo Anti-Trypanosoma cruzi Activity of New Arylamine Mannich Base-Type Derivatives” (J Med Chem, 2016).
Activity calls are given as the source filed them. No cut-off for these calls is given here.

Assays:
Trypanosoma cruzi [1] = experiment: Antitrypanosomal activity against Trypanosoma cruzi Arequipa epimastigote forms incubated for 72 hrs by hemocytometry; assay type: functional, organism-based
Method in brief: (§1)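 Epimastigotes grown in MTL medium with 10% inactivated FBS at 28 °C. Compounds were dissolved in DMSO (0.01% v/v) and added at 0.1–100 µM for 72 h. Parasites were counted in a Neubauer chamber. IC50 (50% growth inhibition) was derived by linear regression of Kc values. Values are averages of four determinations.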

Trypanosoma cruzi [2] = experiment: Antitrypanosomal activity against Trypanosoma cruzi Arequipa amastigote forms infected in African green monkey Vero cells incubated for 72 hrs by Giemsa staining based micrscopy; assay type: functional, organism-based
Method in brief: (§2)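 Vero cells (RPMI, 10% inactivated FBS, 37 °C, 5% CO2) were seeded at 1×10^4/well on coverslips and cultured 2 days. They were infected 24 h with metacyclic forms at 10:1. After washing off free parasites, drugs were added at 0.1–100 µM for 72 h. Slides were methanol-fixed and Giemsa-stained; amastigotes were counted in 200 host cells versus untreated. IC50 was calculated.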

Trypanosoma cruzi [3] = experiment: Antitrypanosomal activity against Trypanosoma cruzi Arequipa trypomastigote froms infected in mouse blood incubated for 24 hrs by Neubauer chamber based assay; assay type: functional, organism-based
Method in brief: (§3)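 Mouse blood taken at peak parasitemia (day 7) was diluted with uninfected blood to 4×10^6 trypomastigotes/mL, then 1:2 in RPMI 1640. Drugs from DMSO stocks were added at 1, 10, 25, 50 and 100 µM and incubated 24 h at 4–8 °C. Parasites were counted in a Neubauer chamber in triplicate. IC50 was calculated versus control.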

Trypanosoma cruzi [4] = experiment: Antitrypanosomal activity against Trypanosoma cruzi Tulahuen epimastigote forms incubated for 72 hrs by hemocytometry; assay type: functional, organism-based; method in brief: as §1
Trypanosoma cruzi [5] = experiment: Antitrypanosomal activity against Trypanosoma cruzi Tulahuen amastigote forms infected in African green monkey Vero cells incubated for 72 hrs by Giemsa staining based micrscopy; assay type: functional, organism-based; method in brief: as §2
Trypanosoma cruzi [6] = experiment: Antitrypanosomal activity against Trypanosoma cruzi Tulahuen trypomastigote froms infected in mouse blood incubated for 24 hrs by Neubauer chamber based assay; assay type: functional, organism-based; method in brief: as §3
Trypanosoma cruzi [7] = experiment: Antitrypanosomal activity against Trypanosoma cruzi SN3 epimastigote forms incubated for 72 hrs by hemocytometry; assay type: functional, organism-based; settings: SN3, 72 h; method in brief: as §1
Trypanosoma cruzi [8] = experiment: Antitrypanosomal activity against Trypanosoma cruzi SN3 amastigote forms infected in African green monkey Vero cells incubated for 72 hrs by Giemsa staining based micrscopy; assay type: functional, organism-based; method in brief: as §2
Trypanosoma cruzi [9] = experiment: Antitrypanosomal activity against Trypanosoma cruzi SN3 trypomastigote froms infected in mouse blood incubated for 24 hrs by Neubauer chamber based assay; assay type: functional, organism-based; method in brief: as §3
Vero = experiment: Cytotoxicity in African green monkey Vero cells incubated for 72 hrs; assay type: cell-based; settings: Chlorocebus sabaeus
[10] = Selectivity index, ratio of IC50 for cytotoxicity in African green monkey Vero cells to IC50 for antitrypanosomal activity against Trypanosoma cruzi […] amastigote forms; assay type: toxicity, cell-based; settings: read-out: Ratio IC50
[11] = Selectivity index, ratio of IC50 for cytotoxicity in African green monkey Vero cells to IC50 for antitrypanosomal activity against Trypanosoma cruzi […] epimastigote forms
Trypanosoma cruzi [12] = experiment: Antitrypanosomal activity against Trypanosoma cruzi infected in African green monkey Vero cells assessed as reduction in number of trypomastigotes measured up to 10 days by Giemsa staining based hemocytometry; assay type: functional; settings: time day <=10
Method in brief: (§4)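 Vero cells infected with metacyclic forms (10:1) were exposed to one concentration per compound immediately after infection for 12 h at 37 °C, 5% CO2. After washing, cultures were kept 10 days with fresh medium every 48 h. Every 48 h, % infected cells and amastigotes per infected cell (200 Giemsa-stained cells) and medium trypomastigotes (Neubauer) were scored. Means of three experiments.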

Trypanosoma cruzi [13] = experiment: Antitrypanosomal activity against Trypanosoma cruzi infected in African green monkey Vero cells assessed as reduction in number of amastigotes per infected cell measured up to 10 days by Giemsa staining based hemocytometry; assay type: functional; settings: time day <=10; method in brief: as §4
Trypanosoma cruzi [14] = experiment: Antitrypanosomal activity against Trypanosoma cruzi infected in African green monkey Vero cells assessed as reduction in infection rate measured up to 10 days by Giemsa staining based hemocytometry; assay type: functional; settings: time day <=10; method in brief: as §4
Trypanosoma cruzi [15] = experiment: Antitrypanosomal activity against Trypanosoma cruzi Arequipa trypomastigotes infected in BALB/c mouse assessed as reduction in parasitemia measured during acute phase (days 0 to 40 post infection) at 50 to 100 mg/kg, po dosed on alternating days (7 to 15 days post infection); assay type: functional, organism-based; settings: dose 50-100 mg/kg
Method in brief: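 Female BALB/c mice (8–10 weeks, 25–30 g; groups of six) were infected i.p. with 5×10^5 Arequipa blood trypomastigotes. Dosing was oral, 50 or 100 mg/kg/day, on 5 alternating days (days 7–15 pi), alongside untreated and reference-drug groups. Parasitemia was counted in 5 µL mandibular-vein blood by Neubauer chamber through day 40 pi. Data are means ± SD of six mice.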

Trypanosoma cruzi [16] = experiment: Antitrypanosomal activity against Trypanosoma cruzi Arequipa trypomastigotes infected in BALB/c mouse assessed as reduction in mouse mortality measured during acute phase (days 0 to 40 post infection) at 50 to 100 mg/kg, po dosed on alternating days (7 to 15 days post infection); assay type: functional, organism-based; settings: dose 50-100 mg/kg
Trypanosoma cruzi [17] = experiment: Antitrypanosomal activity against Trypanosoma cruzi Arequipa trypomastigotes infected in BALB/c mouse assessed as parasitemia re-activation level measured during chronic phase ( day 90 post infection) at 100 mg/kg, po dosed on alternating days (7 to 15 days post infection) relative to acute phase infection (reference value: […]%); assay type: functional
Trypanosoma cruzi [18] = experiment: Antitrypanosomal activity against Trypanosoma cruzi Arequipa trypomastigotes infected in BALB/c mouse assessed as reduction in parasitemia level in adipose tissue measured during acute phase (days 0 to 40 post infection) at 100 mg/kg, po dosed on alternating days (7 to 15 days post infection) by PCR analysis; assay type: functional, organism-based
Trypanosoma cruzi [19] = experiment: (§5) Antitrypanosomal activity against Trypanosoma cruzi Arequipa trypomastigotes infected in BALB/c mouse assessed as reduction in parasitemia level in brain measured during acute phase (days 0 to 40 post infection) at 100 mg/kg, po dosed on alternating days (7 to 15 days post infection) by PCR analysis; assay type: functional, organism-based
Trypanosoma cruzi [20] = experiment: as §5, with “level in heart measured during” for “level in brain measured during”, “infection) at 50 to 100 mg/kg,” for “infection) at 100 mg/kg,”; assay type: functional, organism-based; settings: dose 50-100 mg/kg
Trypanosoma cruzi [21] = experiment: Antitrypanosomal activity against Trypanosoma cruzi Arequipa trypomastigotes infected in BALB/c mouse assessed as reduction in parasitemia level in heart measured during acute phase (days 0 to 40 post infection) at 100 mg/kg, po dosed on alternating days (7 to 15 days post infection) by PCR analysis; assay type: functional, organism-based
Trypanosoma cruzi [22] = experiment: as §5, with “esophagus” for “brain”; assay type: functional, organism-based
Trypanosoma cruzi [23] = experiment: as §5, with “stomach” for “brain”; assay type: functional, organism-based
Trypanosoma cruzi [24] = experiment: as §5, with “bone marrow” for “brain”; assay type: functional, organism-based
Trypanosoma cruzi [25] = experiment: as §5, with “muscle” for “brain”; assay type: functional, organism-based
Trypanosoma cruzi [26] = experiment: Antitrypanosomal activity against Trypanosoma cruzi Arequipa trypomastigotes infected in BALB/c mouse assessed as reduction in parasitemia level in lung measured during acute phase (days 0 to 40 post infection) at 100 mg/kg, po dosed on alternating days (7 to 15 days post infection) by PCR analysis; assay type: functional, organism-based
Trypanosoma cruzi [27] = experiment: Antitrypanosomal activity against Trypanosoma cruzi Arequipa trypomastigotes infected in BALB/c mouse assessed as reduction in splenomegaly by measuring weight percent of spleens […] at 50 mg/kg, po dosed on alternating days (7 to 15 days post infection) by PCR analysis (reference value: 1.603%); assay type: functional; set-up: scale not given: the % may be the effect or the level left
Trypanosoma cruzi [28] = experiment: Antitrypanosomal activity against Trypanosoma cruzi Arequipa trypomastigotes infected in BALB/c mouse assessed as reduction in splenomegaly by measuring weight percent of spleens […] at 100 mg/kg, po dosed on alternating days (7 to 15 days post infection) by PCR analysis (reference value: 1.603%); assay type: functional
Trypanosoma cruzi [29] = experiment: Inhibition of Trypanosoma cruzi Arequipa Fe-SOD at <50 uM by NBT dye based spectrophotometry; settings: dose microM <50
Method in brief: (§6)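 Fe-SOD source: Arequipa epimastigote homogenate (STE buffer pH 7.8, sonication, centrifugation, supernatant; protein by Bradford); CuZn-SOD was commercial human erythrocyte enzyme. Activity was measured as NBT reduction by superoxide in 50 mM potassium phosphate pH 7.8, with compounds at 5 concentrations (1–100 µM). A560 was read before and after 10 min under lamp light with stirring. Three rate determinations; Newman–Keuls test.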

[30] = target: T1, Superoxide dismutase [Cu-Zn] (Homo sapiens, UniProt P00441); experiment: Inhibition of human erythrocyte CuZn-SOD at 100 uM by NBT dye based spectrophotometry; method in brief: as §6
T1 sequence (P00441 whole entry): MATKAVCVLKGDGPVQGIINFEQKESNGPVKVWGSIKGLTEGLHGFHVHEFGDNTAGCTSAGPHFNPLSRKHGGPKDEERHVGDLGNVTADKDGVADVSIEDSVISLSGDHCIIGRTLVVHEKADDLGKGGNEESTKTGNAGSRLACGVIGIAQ

[31] = Inhibition of Trypanosoma cruzi Arequipa Fe-SOD by NBT dye based spectrophotometry; method in brief: as §6
Trypanosoma cruzi [32] = experiment: Inhibition of Trypanosoma cruzi Arequipa Fe-SOD at 50 uM by NBT dye based spectrophotometry; method in brief: as §6
[33] = target: T1, Superoxide dismutase [Cu-Zn]; experiment: Inhibition of human erythrocyte CuZn-SOD at 50 uM by NBT dye based spectrophotometry; method in brief: as §6
[34] = target: T1, Superoxide dismutase [Cu-Zn]; experiment: Inhibition of human erythrocyte CuZn-SOD by NBT dye based spectrophotometry; method in brief: as §6

| IC50 (Trypanosoma cruzi [1]) [µM] | IC50 (Trypanosoma cruzi [2]) [µM] | IC50 (Trypanosoma cruzi [3]) [µM] | IC50 (Trypanosoma cruzi [4]) [µM] | IC50 (Trypanosoma cruzi [5]) [µM] | IC50 (Trypanosoma cruzi [6]) [nM] | IC50 (Trypanosoma cruzi [7]) [µM] | IC50 (Trypanosoma cruzi [8]) [µM] | IC50 (Trypanosoma cruzi [9]) [µM] | SMILES | IC50 (Vero) [mM] | inhibition (INH) (Trypanosoma cruzi [12]) [%] | inhibition (INH) (Trypanosoma cruzi [13]) [%] | inhibition (INH) (Trypanosoma cruzi [14]) [%] | Activity (Trypanosoma cruzi [15]) | Activity (Trypanosoma cruzi [16]) | Activity (Trypanosoma cruzi [17]) [%] | Activity (Trypanosoma cruzi [18]) | Activity (Trypanosoma cruzi [19]) | Activity (Trypanosoma cruzi [20]) | Activity (Trypanosoma cruzi [21]) | other results |
| --- | --- | --- | --- | --- | --- | --- | --- | --- | --- | --- | --- | --- | --- | --- | --- | --- | --- | --- | --- | --- | --- |
| 28 | 18.6 | 26.8 | 28 | 20.2 | 22300 | 12.8 | 5.7 | 4.6 | O=C(CCN1CCN(c2cccc(C(F)(F)F)c2)CC1)c1ccsc1 | 0.0048 |  |  |  |  |  |  |  |  |  |  | selectivity ratio [10]: 1; selectivity ratio [11]: 1 |
| 26 | 10.8 | 20.3 | 50.3 | 22.8 | 2500 | 179 | 72.9 | 33 | O=C(CCN1CCN(c2ccc([N+](=O)[O-])cc2C(F)(F)F)CC1)c1csc2ccccc12 | 2.85 | 64 | 74 | 76 | Active | Active | 0 | Active | Active | Active | Active | Activity (Trypanosoma cruzi [22]): Active; Activity (Trypanosoma cruzi [23]): Active; Activity (Trypanosoma cruzi [24]): Active; Activity (Trypanosoma cruzi [25]): Active; Activity (Trypanosoma cruzi [26]): Active; Activity (Trypanosoma cruzi [27]): 1.171%; Spleen weight percent (Trypanosoma cruzi [28]): 0.892%; inhibition (Trypanosoma cruzi [29]): 100%; inhibition [30]: inactive; IC50 [31]: 71.1 µM |
| 77.7 | 11.7 | 35.9 | 35.5 | 19.8 | 500 | 41.4 | 20.7 | 18.6 | O=C(CCN1CCN(c2ccc([N+](=O)[O-])cc2)CC1)c1csc2ccccc12 | 1.71 | 59 | 45 | 59 | Active | Active | 0 | Active | Active | Active | Active | Activity (Trypanosoma cruzi [22]): Active; Activity (Trypanosoma cruzi [23]): Active; Activity (Trypanosoma cruzi [24]): Active; Activity (Trypanosoma cruzi [25]): Active; Activity (Trypanosoma cruzi [26]): Active; Activity (Trypanosoma cruzi [27]): 1.174%; Spleen weight percent (Trypanosoma cruzi [28]): 0.729%; inhibition (Trypanosoma cruzi [32]): 100%; inhibition [33]: 100%; IC50 [31]: 7.8 µM; IC50 [34]: 46.6 µM |
